Source: ChEMBL document CHEMBL1125294, “Chromophore-modified antineoplastic imidazoacridinones. Synthesis and activity against murine leukemias” (J Med Chem, 1992)
Where “and” joins values, the source holds several entries; their conditions need not be identical. Equal values may be shown once.

Assays:
L1210 = experiment: In vitro inhibitory activity against murine L1210 leukemia; type: functional, cell-based; conditions: Mus musculus
How it was run: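 Mouse L1210 leukemia cells were grown in RPMI 1640 with 5% fetal calf serum, penicillin and streptomycin, at 37 °C in 5% CO2. Cells were seeded at 5×10^4 cells/mL and exposed to four concentrations of compound dissolved in 50% ethanol.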

Mus musculus [1] = experiment: Antineoplastic activity was evaluated in vivo against murine leukemia P388 (i.p./i.p.; days 1-5) and optimum dose was reported; type: functional
How it was run: (§1)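 BDF1 mice given 10^6 P388 lymphocytic leukemia cells ip on day 0, then treated ip on days 1-5 following NCI protocols. Full dose-response runs spanned ineffective to clearly toxic doses. Mean survival time was taken per group of eight mice and expressed as % T/C. The optimal dose is the one giving the highest T/C.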

Mus musculus [2] = experiment: In vivo % T/C activity was measured against P388 leukemia;250; type: functional; how it was run: as §1
[3] = Toxicity in CDF1 male mice following a single intraperitoneal administration; type: organism-based; conditions: CDF1, mouse, in vivo, ip
How it was run: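 Acute toxicity after one ip dose in male CDF1 mice. The read-out is the LD50, given as preliminary estimates that are either a dose range or a bound in mg/kg.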

Mus musculus [4] = experiment: In vivo % T/C activity was measured against P388 leukemia; 155; type: functional; how it was run: as §1
Mus musculus [5] = experiment: In vivo % T/C activity was measured against P388 leukemia; 210; type: functional; how it was run: as §1
Mus musculus [6] = experiment: In vivo % T/C activity was measured against P388 leukemia; type: functional; how it was run: as §1
Mus musculus [7] = experiment: In vivo % T/C activity was measured against P388 leukemia; 290; type: functional; how it was run: as §1
Mus musculus [8] = experiment: Antineoplastic activity was evaluated in vivo against murine leukemia P388 (i.p./i.p.; days 1-5) and optimum dose was reported;120; type: functional; how it was run: as §1

Row | SMILES | IC50 (L1210) | Optimal dose (Mus musculus [1]) [mg kg-1 injection-1] | further results
1 | CCN(CC)CCCNc1ccc2nc(C)n3c4ccc(OC)cc4c(=O)c1c23 | 0.7 µg/mL and 1.4 µM | 150 | 
2 | Cc1nc2ccc(NCCN(C)C)c3c(=O)c4cc(O)ccc4n1c23 | 0.06 µg/mL and 135 nM | 12.5 | T/C (Mus musculus [2]): 200%; LD50 [3]: 250 mg/kg
3 | CCN(CC)CCCNc1ccc2nc(C)n3c4ccc(O)cc4c(=O)c1c23 | 0.4 µg/mL and 890 nM | 25 | T/C (Mus musculus [4]): 150%
4 | CCN(CC)CCCNc1ccc2ncn3c4ccc(OC)cc4c(=O)c1c23 | 1.1 µg/mL and 2.5 µM | 150 | 
5 | CN(C)CCNc1ccc2ncn3c4ccc(O)cc4c(=O)c1c23 | 0.02 µg/mL and 48 nM | 12.5 | T/C (Mus musculus [5]): 210%
6 | COc1ccc2c(c1)c(=O)c1c(NCCCN(C)C)ccc3ncn2c31 | 3.5 µg/mL and 8.2 µM | 150 | 
7 | COc1ccc2c(c1)c(=O)c1c(NCCCN(C)C)ccc3nc(C)n2c31 | 1.4 µg/mL and 3.2 µM | 150 | 
8 | CN(C)CCCNc1ccc2ncn3c4ccc(O)cc4c(=O)c1c23 | 0.014 µg/mL and 34 nM | 5 | 
9 | O=C1c2ccccc2C(=O)c2c(NCCNCCO)ccc(NCCNCCO)c21 [AMETANTRONE] | 1.77 µg/mL and 3.65 µM | 12.5 | T/C (Mus musculus [6]): 300%
10 | COc1ccc2c(c1)c(=O)c1c(NCCN(C)C)ccc3ncn2c31 | 0.65 µg/mL and 1.65 µM | 100 | 
11 | CCN(CC)CCNc1ccc2ncn3c4ccc(OC)cc4c(=O)c1c23 | 0.78 µg/mL and 1.8 µM | 100 | LD50 [3]: 500 mg/kg
12 | CCN(CC)CCCNc1ccc2ncn3c4ccc(O)cc4c(=O)c1c23 | 0.08 µg/mL and 180 nM | 25 | 
13 | CCN(CC)CCNc1ccc2ncn3c4ccc(O)cc4c(=O)c1c23 [C-1311] | 0.013 µg/mL and 31 nM | 5 | LD50 [3]: > 200 mg/kg
14 | CCN(CC)CCNc1ccc2nc(C)n3c4ccc(O)cc4c(=O)c1c23 | 0.11 µg/mL and 250 nM | 75 | LD50 [3]: 500 mg/kg; T/C (Mus musculus [7]): 280%
15 | CCN(CC)CCNc1ccc2nc(C)n3c4ccc(OC)cc4c(=O)c1c23 | 0.7 µg/mL and 1.55 µM |  | Optimal dose (Mus musculus [8]): 150 mg kg-1 injection-1
16 | COc1ccc2c(c1)c(=O)c1c(NCCN(C)C)ccc3nc(C)n2c31 | 0.34 µg/mL and 770 nM | 150 | 
17 | Cc1nc2ccc(NCCCN(C)C)c3c(=O)c4cc(O)ccc4n1c23 | 0.1 µg/mL and 230 nM | 100 | 
